Results as given in article PMC9274295 (International Journal of Nanomedicine, 2022).
Where two headings read alike, the source gives them in different places.

Experiments:
SKOV-3 tumor = test: In vivo targeting; conditions: 0.11 µg DiR/g i.v., 1-24 h, tumor-bearing NU/NU mice
In short: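 Tumors made by injecting 1.0×10⁷ SKOV-3 cells/100 µL into the right lower abdomen of female NU/NU mice aged 5–6 weeks. At about 400 mm³, mice were randomised to free DiR or DiR-labelled liposomes, given by tail vein. Mice were anaesthetised with 4.0% chloral hydrate and imaged at 1, 2, 6, 12 and 24 h. They were then killed for ex vivo imaging and quantification of the tumor, heart, liver, spleen, lungs and kidneys.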

SKOV-3 cells = test: Combination index of PTX and CBP; type: cell-based, Human; conditions: read-out: IC50 of a single drug
In short: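 SKOV-3 cells cultured in McCoy's 5A with 10% FBS and penicillin-streptomycin at 37°C, 5% CO2. Seeded at 5.0×10³ cells/well and left overnight. Exposed for 48 h to each drug alone and to mixtures at various ratios, with the mixtures' final PTX at 0.2–50.0 μM. CCK-8 added for 2 h, then absorbance read at 450 nm. Data given as mean ± SD, n = 3.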

Compound: CCCCCCCCCCCCCCCCCCN1/C(=C/C=C/C=C/C=C/C2=[N+](CCCCCCCCCCCCCCCCCC)c3ccccc3C2(C)C)C(C)(C)c2ccccc21.[I-] [DiR]
- Enrichment in the tumor site (SKOV-3 tumor): not enriched in the tumor site

Compound: N.N.O=C([O-])C1(C(=O)[O-])CCC1.[Pt+2] [CBP, carboplatin]
- IC50 (SKOV-3 cells; single drug, SKOV-3 cells, 48 h, CCK-8): 19.2 µM

Compound: CC(=O)O[C@H]1C(=O)[C@@]2(C)[C@H]([C@H](OC(=O)c3ccccc3)[C@]3(O)C[C@H](OC(=O)[C@H](O)[C@@H](NC(=O)c4ccccc4)c4ccccc4)C(C)=C1C3(C)C)[C@]1(OC(C)=O)CO[C@@H]1C[C@@H]2O [PTX, Paclitaxel]
- IC50 (SKOV-3 cells; Homo sapiens, SK-OV-3, 48 h): 3.89 µM
